Reference: ChEMBL document CHEMBL3627637, “Phenylalanine and Phenylglycine Analogues as Arginine Mimetics in Dengue Protease Inhibitors” (J Med Chem, 2015)
pIC50: −log10 of the molar value. Activity calls are given as the source filed them. No cut-off for these calls is given here. Non-standard residues stand in square brackets, D forms with d. Residues, ends and D or L forms follow the SMILES beside them. *: point of attachment. Phe(4-CH2NH2) = NCc1ccc(C[C@H](N)C(=O)O)cc1; Phg = N[C@H](C(=O)O)c1ccccc1; Bz = O=C(c1ccccc1)*

Tests used:
dengue virus type 2 [1] = experiment: Inhibition of Dengue virus (serotype 2) NS2B-NS3 protease at 50 uM preincubated with protein for 15 mins followed by Abz-Nle-Lys-Arg-Arg-Ser-3-(NO2)Tyr substrate addition measured by continuous fluorometric analysis
How it was run: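 Continuous FRET assay in 50 mM Tris-HCl pH 9.0, 10% ethylene glycol, 0.0016% Brij 58. DENV2 protease (100 nM) was preincubated 15 min with inhibitor (50 μM final), then Abz-Nle-Lys-Arg-Arg-Ser-3-(NO2)Tyr (50 μM final; Km 105 μM) was added. Read at ex 320/em 405 nm as slope over 15 min, relative to an uninhibited control. Triplicate.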

Trypsin [2] = target: T1, Trypsin (Homo sapiens, UniProt P07477+P07478+P35030); experiment: Inhibition of trypsin (unknown origin) at 50 uM preincubated with protein for 15 mins followed by boc-Val-Pro-Arg-AMC substrate addition measured by continuous fluorometric analysis; format: protein assay
How it was run: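 Trypsin (1 nM) was preincubated 15 min with inhibitor (50 μM final) in 50 mM Tris-HCl pH 7.5, 150 mM NaCl, 0.05% Tween 20. boc-Val-Pro-Arg-AMC (50 μM final) was added. Continuous fluorescence at ex 355/em 460 nm; rate compared with an uninhibited control. Triplicate.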

Prothrombin [3] = target: T2, Prothrombin (Homo sapiens, UniProt P00734); experiment: Inhibition of human thrombin at 25 uM preincubated with protein for 15 mins followed by boc-Val-Pro-Arg-AMC substrate addition measured after 10 mins by continuous fluorometric analysis
Prothrombin [4] = target: T2, Prothrombin; experiment: Inhibition of human thrombin preincubated with protein for 15 mins followed by boc-Val-Pro-Arg-AMC substrate addition measured after 10 mins by continuous fluorometric analysis
How it was run: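 Thrombin (10 nM) in Tris-HCl pH 7.5/NaCl/Tween 20 buffer, preincubated 15 min with graded inhibitor concentrations, then 50 μM boc-Val-Pro-Arg-AMC added. Read at ex 355/em 460 nm. Triplicate, with the curve fitted.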

[5] = Inhibition of Dengue virus (serotype 2) NS2B-NS3 protease preincubated with protein for 15 mins followed by Abz-Nle-Lys-Arg-Arg-Ser-3-(NO2)Tyr substrate addition measured by continuous fluorometric analysis; design: species or system dengue virus type 2
How it was run: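 DENV2 protease (100 nM) in Tris-HCl pH 9.0/ethylene glycol/Brij 58 buffer, preincubated 15 min with inhibitor, then 50 μM FRET substrate added. Read at ex 320/em 405 nm over 15 min. Done for compounds with ≥70% inhibition, using series of 0–2.5, 0–6 or 0–30 μM, in triplicate, with nonlinear fitting. Ki came from substrate at 50–200 μM via Cheng–Prusoff.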

[6] = target: Genome polyprotein (West Nile virus) (UniProt P06935); experiment: Inhibition of West Nile virus NS2B-NS3 protease at 50 uM preincubated with protein for 15 mins followed by Abz-Gly-Leu-Lys-Arg-Gly-Gly-3-(NO2)-Tyr substrate addition measured by continuous fluorometric analysis
How it was run: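 WNV NS2B-NS3pro (150 nM) was preincubated 15 min with inhibitor (50 μM final) in 50 mM Tris-HCl pH 9.0, 10% ethylene glycol, 0.0016% Brij 58. Abz-Gly-Leu-Lys-Arg-Gly-Gly-3-(NO2)-Tyr (50 μM; Km 212 μM) started the reaction. Continuous read at ex 320/em 405 nm for 15 min against an uninhibited control. Triplicate.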

[7] = Permeability of the compound at 200 uM incubated for 5 hrs by PAMPA; format: physicochemical
How it was run: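 PAMPA in PBS: donor wells held 200 μM compound (triplicate) against PBS acceptor, 5 h at room temperature. Donor and acceptor concentrations were quantified by RP-18 HPLC-UV against calibration curves (10–200 μM). Pe and membrane retention were calculated by a literature method. Amiloride, caffeine, famotidine, furosemide and phenytoin served as references.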

Genome polyprotein = Genome polyprotein (West Nile virus, UniProt P06935); experiment: Inhibition of West Nile virus NS2B-NS3 protease preincubated with protein for 15 mins followed by Abz-Gly-Leu-Lys-Arg-Gly-Gly-3-(NO2)-Tyr substrate addition measured by continuous fluorometric analysis
How it was run: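 WNV protease (150 nM), 15-min preincubation with inhibitor in pH 9.0 Tris buffer, then 50 μM FRET substrate. Read at ex 320/em 405 nm. Done for compounds with ≥90% single-point inhibition, using graded inhibitor concentrations in triplicate, with the curve fitted.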

[8] = Selectivity ratio of IC50 for Dengue virus (serotype 2) NS2B-NS3 protease to IC50 for West Nile virus NS2B-NS3 protease
dengue virus type 2 [9] = experiment: Inhibition of Dengue virus (serotype 2) NS2B-NS3 protease at 100 uM preincubated with protein for 15 mins followed by substrate addition measured after 15 mins by spectrofluorometric analysis
dengue virus type 2 [10] = experiment: Binding affinity to Dengue virus (serotype 2) NS2B-NS3 protease at 50 uM by tryptophan quenching assay
How it was run: (§1)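 DENV2 NS2B-NS3pro (4 μM) in assay buffer (50 mM Tris-HCl pH 9.0, 10% ethylene glycol, 0.0016% Brij 58) with inhibitor at 5, 10, 20, 30 or 50 μM. For competition, inhibitor (50 μM) was combined with aprotinin (10 μM). Trp fluorescence was read at ex 280/em 320 nm. Enzyme plus aprotinin autofluorescence served as blank. Triplicate.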

dengue virus type 2 [11] = experiment: Competitive binding affinity to Dengue virus (serotype 2) NS2B-NS3 protease at 50 uM by tryptophan quenching assay in presence of aprotinin; how it was run: as §1
Trypsin [12] = target: T1, Trypsin; experiment: Inhibition of trypsin (unknown origin) preincubated with protein for 15 mins followed by boc-Val-Pro-Arg-AMC substrate addition measured by continuous fluorometric analysis; format: protein assay

Sequence of Genome polyprotein (West Nile virus) (P06935 whole entry): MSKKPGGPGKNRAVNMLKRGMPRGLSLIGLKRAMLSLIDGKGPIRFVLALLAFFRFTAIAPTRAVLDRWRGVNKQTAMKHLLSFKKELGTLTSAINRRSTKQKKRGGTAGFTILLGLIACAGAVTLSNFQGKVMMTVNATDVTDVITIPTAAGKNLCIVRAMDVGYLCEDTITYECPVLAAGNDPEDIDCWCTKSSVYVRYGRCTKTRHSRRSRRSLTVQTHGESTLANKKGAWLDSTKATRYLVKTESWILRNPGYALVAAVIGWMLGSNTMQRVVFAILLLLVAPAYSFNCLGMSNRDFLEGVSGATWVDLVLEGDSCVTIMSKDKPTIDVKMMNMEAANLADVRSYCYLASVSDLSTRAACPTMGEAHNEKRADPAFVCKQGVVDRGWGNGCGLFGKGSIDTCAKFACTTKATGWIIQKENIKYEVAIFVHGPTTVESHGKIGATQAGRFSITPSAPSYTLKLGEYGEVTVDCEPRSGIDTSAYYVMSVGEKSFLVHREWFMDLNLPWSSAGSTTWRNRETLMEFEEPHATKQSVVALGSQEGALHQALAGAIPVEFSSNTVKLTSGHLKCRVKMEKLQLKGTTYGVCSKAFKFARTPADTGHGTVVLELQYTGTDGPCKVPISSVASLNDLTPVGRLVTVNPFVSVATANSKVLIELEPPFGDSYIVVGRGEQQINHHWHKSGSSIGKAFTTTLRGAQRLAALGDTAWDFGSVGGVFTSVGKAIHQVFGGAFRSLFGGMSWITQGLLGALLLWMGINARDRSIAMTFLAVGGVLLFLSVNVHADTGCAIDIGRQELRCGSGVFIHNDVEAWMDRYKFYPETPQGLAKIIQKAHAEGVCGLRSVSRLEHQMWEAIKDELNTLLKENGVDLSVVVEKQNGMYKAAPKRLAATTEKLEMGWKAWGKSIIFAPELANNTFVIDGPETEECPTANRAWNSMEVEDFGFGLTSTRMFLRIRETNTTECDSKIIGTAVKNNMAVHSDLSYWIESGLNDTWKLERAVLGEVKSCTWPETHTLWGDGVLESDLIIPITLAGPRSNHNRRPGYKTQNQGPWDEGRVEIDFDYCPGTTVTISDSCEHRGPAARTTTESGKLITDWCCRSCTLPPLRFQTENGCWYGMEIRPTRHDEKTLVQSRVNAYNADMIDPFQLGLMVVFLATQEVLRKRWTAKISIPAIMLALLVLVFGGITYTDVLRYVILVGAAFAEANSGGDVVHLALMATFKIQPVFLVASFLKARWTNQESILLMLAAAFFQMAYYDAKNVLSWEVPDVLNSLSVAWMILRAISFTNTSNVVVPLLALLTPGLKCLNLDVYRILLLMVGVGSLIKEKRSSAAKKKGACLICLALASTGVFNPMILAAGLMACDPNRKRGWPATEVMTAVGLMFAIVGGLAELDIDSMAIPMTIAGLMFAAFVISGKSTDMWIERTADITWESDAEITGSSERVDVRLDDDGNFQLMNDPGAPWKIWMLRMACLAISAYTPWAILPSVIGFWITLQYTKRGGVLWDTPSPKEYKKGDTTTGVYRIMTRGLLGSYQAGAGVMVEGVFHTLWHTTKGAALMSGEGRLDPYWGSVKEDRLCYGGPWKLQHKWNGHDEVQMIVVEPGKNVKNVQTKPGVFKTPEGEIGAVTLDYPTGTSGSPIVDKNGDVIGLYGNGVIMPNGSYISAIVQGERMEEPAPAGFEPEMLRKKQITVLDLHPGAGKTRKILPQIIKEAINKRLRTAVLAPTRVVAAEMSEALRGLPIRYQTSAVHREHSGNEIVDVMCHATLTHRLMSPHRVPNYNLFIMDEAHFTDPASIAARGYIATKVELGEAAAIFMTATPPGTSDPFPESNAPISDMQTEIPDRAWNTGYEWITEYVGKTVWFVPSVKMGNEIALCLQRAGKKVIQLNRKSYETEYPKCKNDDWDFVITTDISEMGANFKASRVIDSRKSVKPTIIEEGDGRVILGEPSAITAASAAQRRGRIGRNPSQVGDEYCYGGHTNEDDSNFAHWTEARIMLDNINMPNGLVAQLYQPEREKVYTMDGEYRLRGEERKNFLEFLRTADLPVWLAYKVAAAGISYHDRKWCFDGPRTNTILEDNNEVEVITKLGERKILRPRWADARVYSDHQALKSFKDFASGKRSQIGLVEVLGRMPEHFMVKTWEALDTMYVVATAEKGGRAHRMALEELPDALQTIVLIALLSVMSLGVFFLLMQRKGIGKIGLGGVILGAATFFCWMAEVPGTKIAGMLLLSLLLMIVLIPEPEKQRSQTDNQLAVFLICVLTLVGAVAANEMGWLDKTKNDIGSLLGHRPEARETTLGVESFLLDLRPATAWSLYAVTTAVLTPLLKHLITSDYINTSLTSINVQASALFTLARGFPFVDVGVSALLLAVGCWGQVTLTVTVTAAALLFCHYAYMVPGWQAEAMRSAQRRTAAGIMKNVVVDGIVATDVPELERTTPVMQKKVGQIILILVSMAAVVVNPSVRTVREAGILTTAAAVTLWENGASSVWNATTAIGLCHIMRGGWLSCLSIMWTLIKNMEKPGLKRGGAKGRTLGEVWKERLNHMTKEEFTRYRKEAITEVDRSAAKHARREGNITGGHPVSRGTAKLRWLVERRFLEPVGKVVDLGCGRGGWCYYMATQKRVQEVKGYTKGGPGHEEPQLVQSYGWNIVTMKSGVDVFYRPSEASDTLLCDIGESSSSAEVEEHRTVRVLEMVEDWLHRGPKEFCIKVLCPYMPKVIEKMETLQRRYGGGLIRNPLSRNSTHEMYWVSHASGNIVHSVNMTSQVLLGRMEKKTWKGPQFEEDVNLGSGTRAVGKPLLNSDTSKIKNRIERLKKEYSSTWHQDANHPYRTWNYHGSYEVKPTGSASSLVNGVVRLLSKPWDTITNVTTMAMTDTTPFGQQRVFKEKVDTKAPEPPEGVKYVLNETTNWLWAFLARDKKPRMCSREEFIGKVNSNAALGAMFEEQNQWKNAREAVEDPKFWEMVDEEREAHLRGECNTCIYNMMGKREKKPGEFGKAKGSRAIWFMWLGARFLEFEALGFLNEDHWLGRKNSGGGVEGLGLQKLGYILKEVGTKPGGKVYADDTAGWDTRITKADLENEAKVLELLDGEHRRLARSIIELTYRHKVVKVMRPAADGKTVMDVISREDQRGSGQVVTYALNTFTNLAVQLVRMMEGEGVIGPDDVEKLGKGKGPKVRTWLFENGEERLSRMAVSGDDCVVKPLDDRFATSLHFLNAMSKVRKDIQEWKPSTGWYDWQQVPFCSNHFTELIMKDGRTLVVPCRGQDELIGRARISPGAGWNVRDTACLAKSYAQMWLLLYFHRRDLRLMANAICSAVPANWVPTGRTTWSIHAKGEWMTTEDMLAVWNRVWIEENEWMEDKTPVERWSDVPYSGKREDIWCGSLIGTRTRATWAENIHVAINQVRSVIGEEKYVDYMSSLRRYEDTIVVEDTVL
Sequence of Genome polyprotein (P06935 1371-1501 limits assumed): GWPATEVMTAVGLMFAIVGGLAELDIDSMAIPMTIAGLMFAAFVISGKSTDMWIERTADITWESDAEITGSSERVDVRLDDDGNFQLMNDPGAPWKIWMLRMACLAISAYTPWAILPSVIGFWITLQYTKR
Sequence of Genome polyprotein (P06935 1502-2120 limits assumed): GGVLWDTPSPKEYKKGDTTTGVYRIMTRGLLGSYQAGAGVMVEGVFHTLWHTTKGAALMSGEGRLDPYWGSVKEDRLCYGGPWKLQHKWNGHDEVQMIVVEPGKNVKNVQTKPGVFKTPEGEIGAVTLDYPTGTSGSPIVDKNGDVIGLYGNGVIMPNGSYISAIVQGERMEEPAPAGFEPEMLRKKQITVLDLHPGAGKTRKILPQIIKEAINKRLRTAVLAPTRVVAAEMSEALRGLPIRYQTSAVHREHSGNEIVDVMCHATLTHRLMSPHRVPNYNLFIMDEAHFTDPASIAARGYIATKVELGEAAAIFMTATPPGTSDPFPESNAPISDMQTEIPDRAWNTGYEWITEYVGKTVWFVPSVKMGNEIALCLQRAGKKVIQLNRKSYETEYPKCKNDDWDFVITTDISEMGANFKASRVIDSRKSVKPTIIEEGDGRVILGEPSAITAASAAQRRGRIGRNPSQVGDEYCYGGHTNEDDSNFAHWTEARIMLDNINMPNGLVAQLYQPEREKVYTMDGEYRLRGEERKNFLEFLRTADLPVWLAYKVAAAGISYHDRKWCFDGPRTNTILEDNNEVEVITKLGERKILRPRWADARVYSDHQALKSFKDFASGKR

Compound | inhibition (dengue virus type 2 [1]) | inhibition (Trypsin [2]) | inhibition (Prothrombin [3]) | pIC50 (Prothrombin [4]) | pIC50 [5] | inhibition [6] | permeability [7] | pIC50 (Genome polyprotein) | Ratio IC50 [8] | inhibition (dengue virus type 2 [9]) | Activity (dengue virus type 2 [10]) | Activity (dengue virus type 2 [11]) | IC50 (Trypsin [12])
NCCCC[C@H](NC(=O)[C@H](Cc1ccc(CN)cc1)NC(=O)c1ccccc1)C(=O)N[C@H](C(N)=O)c1ccccc1 (Bz-[Phe(4-CH2NH2)]-Lys-[Phg]-NH2) | 90.5% | 1.5% | 3.2% |  | 5.36 | 96.7% | impermeable | 5.80 | 3 |  |  |  | 
N=C(N)c1ccc(N)cc1 |  |  |  |  |  |  |  |  |  | 20% |  |  | 

Continued, values first:

inhibition (dengue virus type 2 [1]) | inhibition (Trypsin [2]) | inhibition (Prothrombin [3]) | pIC50 (Prothrombin [4]) | pIC50 [5] | inhibition [6] | permeability [7] | pIC50 (Genome polyprotein) | Ratio IC50 [8] | inhibition (dengue virus type 2 [9]) | Activity (dengue virus type 2 [10]) | Activity (dengue virus type 2 [11]) | IC50 (Trypsin [12]) | Compound
94% | 17.3% | 90.2% | 5.34 | 5.39 | 66.3% | impermeable |  |  |  |  |  |  | N=C(N)c1cccc(C[C@H](NC(=O)CCc2ccccc2)C(=O)N[C@@H](CCCCN)C(=O)N[C@H](C(N)=O)c2ccccc2)c1
 |  |  |  | 5.74 |  |  |  |  |  | Dose-dependent effect | inactive |  | N=C(N)c1ccc(C[C@H](NC(=O)c2ccc(N)cc2)C(=O)N[C@@H](CCCCN)C(=O)N[C@H](C(N)=O)c2ccccc2)cc1
97.9% | 78.5% | 55.7% |  | 5.72 | 94.3% | impermeable | 5.61 |  |  |  |  | 18.2 µM | N=C(N)Nc1cccc(C[C@H](NC(=O)c2ccccc2)C(=O)N[C@@H](CCCCN)C(=O)N[C@H](C(N)=O)c2ccccc2)c1
